Measurements from article PMC7194030 (Science translational medicine, 2019).
Structures can show the parent of a compound that is named as a salt. Where two headings read alike, the source gives them in different places.

Legend:
[1] = test system: murine BFU-Es; experiment: Mouse BFU-E culture system; format: cell-based; conditions: for Percentage of Ter119+ cells with or without compound: day 14 of culture, flow cytometry; for BFU-E expansion: purified murine fetal liver BFU-Es, cell numbers counted days 0 to 9
Outline: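 Cells are counted from day 0 to day 9 (three distinct samples; two-way ANOVA). At end of culture, cells are stained with anti-Ter119 and Ter119+ percentage is measured by flow cytometry (three samples; one-tailed t test).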

[2] = test system: Mx1-Cre Srsf2P95H/WT MDS mice; format: in vivo; conditions: for BFU-E self-renewal (splenic BFU-E colonies): daily treatment
[3] = test system: murine BFU-Es; experiment: RNA-seq of cultured BFU-Es; format: cell-based, mouse; conditions: 100 μM oxyphenonium bromide or 3 nM PD102807
Outline: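 BFU-Es FACS-sorted from E14.5 mouse fetal liver and cultured at 37°C in serum-free SFEM II with SCF, EPO, IGF-1 and dexamethasone. Treatments: test compound (100 μM or 3 nM), 100 nM dexamethasone, or DMSO. RNA extracted with a column kit, Illumina libraries prepared, sequenced on HiSeq 2500. Three to six replicates.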

[4] = test system: C57bl/6 mice; experiment: Pharmacodynamics study; format: in vivo, mouse
Outline: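 PHZ hemolytic anemia model: female C57bl/6 mice, 8–10 weeks old, randomised to groups and given test compound at different doses or DMSO control intraperitoneally every day. Anemia induced with intraperitoneal PHZ (60 mg/kg). Complete blood counts taken. 7 to 10 mice per group.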

[5] = test system: murine BFU-Es; experiment: BFU-E colony formation assay of cultured murine BFU-Es; format: cell-based, mouse; conditions: colonies counted on day 9 of colony formation assay
Outline: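 BFU-Es (lin−Ter119−CD16/CD32−Sca-1−CD41−c-Kit+CD71/Cd24a10%low) are FACS-sorted from E14.5 C57bl/6 fetal liver. Cells are then plated in MethoCult SF M3436, and colonies are counted on day 9. Nine distinct samples; one-tailed t test.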

[6] = test system: human CD34+ HSPC; experiment: Human CD34+ HSPC erythroid differentiation culture system; format: cell-based; conditions: for Formation of BFU-E colonies: human CD34+ HSPC; for Erythroid cell expansion: human CD34+ HSPC from healthy donors
[7] = test system: C57bl/6 mice; conditions: in vivo
[8] = test system: BFU-Es; experiment: cAMP assay in BFU-Es; format: cell-based, mouse; conditions: PD102807 3 nM, forskolin 10 μM, 45 min
Outline: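 Sorted murine fetal-liver BFU-Es are exposed for 45 min to DMSO, 3 nM test compound, or 10 μM forskolin. Cells are lysed in 0.1 M HCl (20 min, room temperature) and cleared at 15,000g for 10 min. Samples are neutralized, acetylated, and run in a competitive cAMP immunoassay (antibody, then cAMP-HRP, 1 h each; HRP developer 1 h). The reaction is stopped with 1 M HCl and read at OD 450 nm.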

[9] = test system: CFU-E; experiment: Mouse CFU-E culture system; format: cell-based
[10] = target: human recombinant CHRM4 receptor (Homo sapiens, UniProt P08173); conditions: protein binding assay, IC50 on CHRM1-5
Chain of human recombinant CHRM4 receptor (P08173 whole entry): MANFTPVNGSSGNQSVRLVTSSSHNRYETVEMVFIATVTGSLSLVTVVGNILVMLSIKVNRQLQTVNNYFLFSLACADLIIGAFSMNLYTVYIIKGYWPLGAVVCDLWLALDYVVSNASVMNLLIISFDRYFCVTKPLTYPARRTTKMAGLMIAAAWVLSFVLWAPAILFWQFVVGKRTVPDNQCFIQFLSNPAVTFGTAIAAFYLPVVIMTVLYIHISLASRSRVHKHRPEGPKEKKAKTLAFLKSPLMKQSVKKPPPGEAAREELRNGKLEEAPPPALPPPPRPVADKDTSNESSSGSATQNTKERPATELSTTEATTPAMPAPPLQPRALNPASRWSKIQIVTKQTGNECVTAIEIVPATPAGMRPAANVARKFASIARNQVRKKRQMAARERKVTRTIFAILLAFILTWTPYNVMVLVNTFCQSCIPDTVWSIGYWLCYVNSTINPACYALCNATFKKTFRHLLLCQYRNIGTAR

[11] = test system: CD34+ cells from patients with MDS; experiment: Erythroid differentiation culture of CD34+ cells from patients with MDS; format: cell-based, human
Outline: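 MDS patient CD34+ cells (eight patients) are cultured in SFEM with rhSCF 20 ng/ml, rhIL-3 5 ng/ml, EPO 1 U/ml and dexamethasone 1 nM, with DMSO or 3 nM test compound. Read-outs: relative cell expansion, CD235a+ fraction by flow cytometry, annexin V apoptosis, and May-Grünwald–Giemsa cytospin morphology. One-tailed t test.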

Row | SMILES | Percentage of Ter119+ cells with or without compound [1] | BFU-E expansion [1] | BFU-E self-renewal (splenic BFU-E colonies) ([2]; MDS mice) | BFU-E gene signature expression [3] | Anti-anemia minimal effective dose [4] [mg/kg] | Formation of BFU-E colonies [6] | Erythroid cell expansion [6] | cAMP concentration in BFU-Es relative to DMSO [8] | also measured
1 | CC[N+](C)(CC)CCOC(=O)C(O)(c1ccccc1)C1CCCCC1 (stereo not shown) [oxyphenonium bromide] | no difference | triggered BFU-E expansion | promoted BFU-E self-renewal | up-regulated a gene signature characteristic of BFU-Es | 25 | increased formation of BFU-E colonies | expanded erythroid cells |  | BFU-E expansion and erythrocyte production ([1]; 100 μM oxyphenonium bromide): prolonged expansion resulting in increased production of erythrocytes; Formation of BFU-E colonies [5]: increased formation of BFU-E colonies; Maximal tolerated dose ([7]; female, C57bl/6, mouse, 7 days): 50 mg/kg
2 | C=C[C@@]1(C)CC(=O)[C@]2(O)[C@@]3(C)[C@@H](O)CCC(C)(C)[C@@H]3[C@H](O)[C@H](OC(C)=O)[C@@]2(C)O1 [forskolin] |  | promoted BFU-E expansion |  |  |  |  |  | increased in concentration | 
3 | Cc1ccccc1C(OCCN(C)C)c1ccccc1 (stereo not shown) [orphenadrine citrate] |  | triggered BFU-E expansion | promoted BFU-E self-renewal |  | 100 |  |  |  | Tolerability in vivo ([2]; mouse, in vivo): well tolerated; White blood cell or platelet production ([2]; mouse, in vivo): no influence
4 | CCCCCCOC(=O)[C@]1(O)C[C@@H]2O[C@@]1(C)n1c3ccccc3c3c4c(c5c6ccccc6n2c5c31)C(=O)NC4 [KT5720] |  |  |  |  |  |  |  |  | Effect on CHRM4 antagonist-induced BFU-E expansion ([1]; 2 μM KT5720 with 3 nM PD102807, day 9): blocked CHRM4 antagonist–induced BFU-E expansion
5 | CCOC(=O)c1c(C)[nH]c2ccc3c(c12)CN1CCc2cc(OC)ccc2C1O3 (stereo not shown) [PD102807] | no difference | promoted BFU-E expansion at nanomolar concentrations | promoted BFU-E self-renewal | up-regulated a gene signature characteristic of BFU-Es | 100 | increased formation of BFU-E colonies | expanded erythroid cells | increased in concentration | Tolerability in vivo ([2]; MDS mice): well tolerated; Weight loss, liver or kidney function ([2]; MDS mice): no substantial effects; White blood cell or platelet production ([2]; MDS mice): no influence; CFU-E proliferation [9]: no effect; Selectivity for CHRM4 over other muscarinic acetylcholine receptors [10]: selectively inhibits CHRM4 over other muscarinic acetylcholine receptors; Cell survival or differentiation with and without compound ([11]; 3 nM PD102807): no difference; Production of erythroid cells ([11]; 3 nM PD102807, eight patients): increased production of erythroid cells; Maximal tolerated dose ([7]; mouse): 100 mg/kg
